In ChEMBL document CHEMBL4610111, “Phenolic Compounds from Morus nigra Regulate Viability and Apoptosis of Pancreatic β-Cells Possibly via SERCA Activity” (ACS Med Chem Lett, 2020):
The source made the active and inactive calls. The calls are words filed in the database; no cut-off is given here.

What was measured:
[1] = biological target: Sarcoplasmic/endoplasmic reticulum calcium ATPase 1 (Oryctolagus cuniculus, UniProt P04191); test: Inhibition of SERCA1 in NewZealand rabbit skeletal muscle SR vesicles using ATP as substrate incubated for 2 mins followed by Ca2+ addition by NADH coupled enzyme assay
Chain of Sarcoplasmic/endoplasmic reticulum calcium ATPase 1 (P04191 whole entry): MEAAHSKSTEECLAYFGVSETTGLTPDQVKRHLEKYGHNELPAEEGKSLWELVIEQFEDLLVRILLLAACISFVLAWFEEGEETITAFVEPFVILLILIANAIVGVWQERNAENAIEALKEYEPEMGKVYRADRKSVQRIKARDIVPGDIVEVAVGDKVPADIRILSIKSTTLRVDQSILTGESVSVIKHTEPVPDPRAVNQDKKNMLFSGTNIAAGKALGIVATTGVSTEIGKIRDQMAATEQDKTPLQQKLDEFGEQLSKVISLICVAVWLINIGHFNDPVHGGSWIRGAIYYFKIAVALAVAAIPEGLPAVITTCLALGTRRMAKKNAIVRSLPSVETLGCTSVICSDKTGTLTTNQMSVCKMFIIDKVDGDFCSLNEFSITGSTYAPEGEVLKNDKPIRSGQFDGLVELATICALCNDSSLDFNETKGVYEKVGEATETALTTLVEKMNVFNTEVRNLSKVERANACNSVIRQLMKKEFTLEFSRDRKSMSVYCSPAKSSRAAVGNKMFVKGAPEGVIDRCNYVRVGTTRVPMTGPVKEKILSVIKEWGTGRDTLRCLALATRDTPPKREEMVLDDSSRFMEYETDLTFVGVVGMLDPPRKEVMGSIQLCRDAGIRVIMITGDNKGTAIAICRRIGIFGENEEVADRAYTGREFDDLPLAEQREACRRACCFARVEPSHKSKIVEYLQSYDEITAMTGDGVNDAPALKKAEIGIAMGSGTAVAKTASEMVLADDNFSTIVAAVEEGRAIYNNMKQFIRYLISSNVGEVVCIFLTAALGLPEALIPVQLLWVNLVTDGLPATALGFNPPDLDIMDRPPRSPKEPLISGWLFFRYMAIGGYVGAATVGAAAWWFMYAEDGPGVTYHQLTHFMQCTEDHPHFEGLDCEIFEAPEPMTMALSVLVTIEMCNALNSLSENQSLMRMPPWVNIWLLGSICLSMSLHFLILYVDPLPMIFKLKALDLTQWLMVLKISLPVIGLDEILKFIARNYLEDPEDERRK
How it was run: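 SR vesicles (1 mg prot./ml) incubated with compound (10–70 μM) for 2 min at 37 °C, pH 7.2. Ca2+-ATPase rate measured by NADH-coupled enzyme assay as absorbance at 340 nm, 37 °C. Compared with untreated control; mean ± SD from at least three independent experiments.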

[2] = biological target: Sarcoplasmic/endoplasmic reticulum calcium ATPase 1 (Oryctolagus cuniculus) (UniProt P04191); test: Binding affinity to cytosolic region of SERCA1 ATP binding site in NewZealand rabbit SR vesicles assessed as conformational changes by measuring decrease in fluorescence intensity at IC50 incubated for 1 hr by FITC probe labeling based analysis
Chain of Sarcoplasmic/endoplasmic reticulum calcium ATPase 1 (Oryctolagus cuniculus) (P04191 whole entry): as above
How it was run: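 FITC labelling of SR vesicles (protein 12.5 mg/mL) after 1 h preincubation with compound, used as a probe of the cytosolic region of SERCA1. Figure legend states 30 min incubation at 20 mg/mL SR protein. Read-out is the decrease in FITC fluorescence versus untreated control. Mean ± SD from at least three independent experiments, each sample measured 2–3 times.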

[3] = biological target: Sarcoplasmic/endoplasmic reticulum calcium ATPase 1 (Oryctolagus cuniculus) (UniProt P04191); test: Binding affinity to transmembrane region of SERCA1A ATP binding site in NewZealand rabbit SR vesicles assessed as conformational changes by measuring intrinsic Trp fluorescence at IC50 incubated for 30 mins by spectrofluorometric analysis
How it was run: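 SR vesicles (1 mg protein/mL) incubated 30 min with compound, at 37 °C per methods or room temperature per legend. Trp fluorescence excited at 295 nm, with emission maxima at 336 and 358 nm. Conformational change expressed as the I358/I336 ratio versus untreated control.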

[4] = biological target: Sarcoplasmic/endoplasmic reticulum calcium ATPase 1 (Rattus norvegicus) (UniProt Q64578); test: Inhibition of SERCA1 in glucose-stimulated rat INS-1E cells assessed as decline in insulin release preincubated for 24 hrs followed by glucose addition and measured after 30 mins by RIA
Chain of Sarcoplasmic/endoplasmic reticulum calcium ATPase 1 (Rattus norvegicus) (Q64578 whole entry): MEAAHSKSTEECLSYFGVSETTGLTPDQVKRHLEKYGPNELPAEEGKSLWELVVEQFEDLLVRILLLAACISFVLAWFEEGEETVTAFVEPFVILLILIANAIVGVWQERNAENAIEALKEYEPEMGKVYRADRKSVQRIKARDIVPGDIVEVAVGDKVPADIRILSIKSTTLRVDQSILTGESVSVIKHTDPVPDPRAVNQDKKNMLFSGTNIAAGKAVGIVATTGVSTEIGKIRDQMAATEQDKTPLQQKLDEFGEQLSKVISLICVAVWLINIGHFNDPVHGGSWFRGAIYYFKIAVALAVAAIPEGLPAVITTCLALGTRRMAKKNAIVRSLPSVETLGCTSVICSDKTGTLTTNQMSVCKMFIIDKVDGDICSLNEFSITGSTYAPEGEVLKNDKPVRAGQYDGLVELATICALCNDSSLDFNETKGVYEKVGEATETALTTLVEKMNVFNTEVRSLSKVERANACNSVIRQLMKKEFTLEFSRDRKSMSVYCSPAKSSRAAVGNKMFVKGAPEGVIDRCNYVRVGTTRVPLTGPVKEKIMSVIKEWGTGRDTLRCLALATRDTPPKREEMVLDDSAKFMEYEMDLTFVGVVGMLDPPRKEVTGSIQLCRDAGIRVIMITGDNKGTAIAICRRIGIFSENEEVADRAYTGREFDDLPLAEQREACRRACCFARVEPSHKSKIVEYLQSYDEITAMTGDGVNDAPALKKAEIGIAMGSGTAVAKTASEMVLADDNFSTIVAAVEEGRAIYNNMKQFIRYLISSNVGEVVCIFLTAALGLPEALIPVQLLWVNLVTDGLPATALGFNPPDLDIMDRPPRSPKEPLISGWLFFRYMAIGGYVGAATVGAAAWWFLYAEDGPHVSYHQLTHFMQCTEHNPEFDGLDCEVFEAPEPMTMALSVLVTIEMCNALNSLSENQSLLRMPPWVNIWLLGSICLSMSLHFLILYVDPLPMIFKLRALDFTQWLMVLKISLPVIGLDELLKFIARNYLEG
How it was run: (§1)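 INS-1E cells preincubated 24 h with compound, then washed and incubated 30 min at 37 °C in glucose-free KRBH. A further 30 min at 37 °C followed in KRBH containing 16.7 mM glucose. Insulin in collected supernatants determined by RIA with rat insulin standard.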

[5] = biological target: Sarcoplasmic/endoplasmic reticulum calcium ATPase 1 (Rattus norvegicus) (UniProt Q64578); test: Inhibition of SERCA1 in rat INS-1E cells assessed as induction of apoptosis by measuring decrease in living cells at IC50 for cell viability incubated for 24 hrs by Annexin V-FITC/propidium iodide staining based flow cytometry
How it was run: (§2)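 INS-1E cells incubated 24 h with compound, then stained with Annexin V-FITC/propidium iodide. Living, early apoptotic and late apoptotic fractions scored by flow cytometry and compared with untreated cells.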

[6] = biological target: Sarcoplasmic/endoplasmic reticulum calcium ATPase 1 (Rattus norvegicus) (UniProt Q64578); test: Inhibition of SERCA1 in rat INS-1E cells assessed as induction of apoptosis by measuring increase in early apoptotic cells at IC50 for cell viability incubated for 24 hrs by Annexin V-FITC/propidium iodide staining based flow cytometry; how it was run: as §2
[7] = biological target: Sarcoplasmic/endoplasmic reticulum calcium ATPase 1 (Rattus norvegicus) (UniProt Q64578); test: Inhibition of SERCA1 in rat INS-1E cells assessed as induction of apoptosis by measuring increase in late apoptotic cells at IC50 for cell viability incubated for 24 hrs by Annexin V-FITC/propidium iodide staining based flow cytometry; how it was run: as §2
[8] = biological target: Sarcoplasmic/endoplasmic reticulum calcium ATPase 1 (Rattus norvegicus) (UniProt Q64578); test: Inhibition of SERCA1 in rat INS-1E cells assessed as insulin release preincubated for 24 hrs followed by incubation in glucose-free buffer and measured after 30 mins by RIA; type: cell-based; how it was run: as §1
[9] = system: INS-1E; test: Induction of SERCA2b expression in rat INS-1E cells at IC50 for cell viability incubated for 24 hrs by Western blot analysis; type: functional, cell-based
How it was run: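 INS-1E cells grown in RPMI 1640 (11 mM glucose) were exposed to compound for 24 h, then lysed in ice-cold lysis buffer, homogenized through a needle and centrifuged. Lysates (15 μg/lane) separated by SDS-PAGE and immunoblotted for SERCA2. Signal normalized to β-actin and given as %, average of 3–6 experiments.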

| SMILES | IC50 ([1]; read-out: IC50) [µM] | Activity [2] | Activity [3] | inhibition [4] | inhibition [5] | inhibition [6] | inhibition [7] | inhibition [8] | Activity [9] | IC50 ([1]; sr) |
| --- | --- | --- | --- | --- | --- | --- | --- | --- | --- | --- |
| CC(C)=CCc1c(-c2ccc(O)cc2O)oc2c3c(cc(O)c2c1=O)OC(C)(C)C=C3 [MORUSIN] | 43.6 | Active | Active | Active | Active | inactive | Active | inactive |  |  |
| Cc1cc2c3c(c1)-c1c(O)cc(-c4cc5ccc(O)cc5o4)cc1O[C@@]3(c1ccc(O)cc1O)Oc1cc(O)ccc1-2 | 24.6 | inactive | inactive | Active | Active | Active | inactive | inactive | Active |  |
| CC(C)=CCC/C(C)=C/Cc1cc([C@@H]2CC(=O)c3c(O)cc(O)cc3O2)c(O)cc1O | 29.4 | Active | Active | Active | Active | Active | Active | inactive |  |  |
| COc1cc(O)c([C@@H]2CC(=O)c3c(O)cc(O)cc3O2)cc1C/C=C(\C)CCC=C(C)C | 35.6 | Active | Active | Active | Active | Active | Active | inactive |  |  |
| CC1(C)Oc2cc3oc(-c4cc(O)cc(O)c4)cc3cc2CC1O (stereo not drawn) [(+/-)-MORACIN P] |  | Active | Active | Active | Active | Active | inactive | inactive |  | Not Active |
| CC1=C[C@@H]2c3c(O)cc(-c4cc5ccc(O)cc5o4)cc3O[C@@]3(c4ccc(O)cc4O)Oc4cc(O)ccc4[C@@H](C1)[C@H]23 | 18.9 | inactive | inactive | Active | Active | Active | inactive | inactive | Active |  |
| CC(C)(O)C1Cc2cc3cc(-c4cc(O)cc(O)c4)oc3cc2O1 (stereo not drawn) [MORACIN O] |  | Active | Active | Active | Active | Active | inactive | inactive |  | Not Active |
